How the values were obtained:
Type in all cases: functional
[1] = test system: Parabacteroides distasonis; test: Antimicrobial activity against Bacteroides distasonis by agar dilution method
Procedure, shortened: (§1)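 CLSI agar dilution on enriched brucella agar (5% lysed defibrinated sheep blood, 1 μg/ml vitamin K1), with drug plates made on the test day. Log-phase cells were adjusted to 0.5 McFarland, and about 10^5 CFU/spot was delivered by Steers replicator. Plates were incubated anaerobically at 37°C for 48 h. MIC was the lowest concentration giving a marked growth change versus the control plate. Controls were B. fragilis ATCC 25285 and B. thetaiotaomicron ATCC 29741.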

[2] = test system: Bacteroides caccae; test: Antimicrobial activity against Bacteroides caccae assessed as resistant isolates by agar dilution method
Procedure, shortened: (§2)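 CLSI agar dilution on enriched brucella agar (5% lysed defibrinated sheep blood, 1 μg/ml vitamin K1), plates made on test day. Log-phase inocula adjusted to 0.5 McFarland; about 10^5 CFU/spot by Steers replicator. Incubated anaerobically at 37°C for 48 h. MIC was the lowest concentration giving a marked change in growth versus the drug-free control plate. Resistance rates used CLSI anaerobe breakpoints. Controls were B. fragilis ATCC 25285 and B. thetaiotaomicron ATCC 29741.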

[3] = test system: Bacteroides caccae; test: Antimicrobial activity against Bacteroides caccae by agar dilution method; procedure, shortened: as §1
[4] = test system: Parabacteroides distasonis; test: Antimicrobial activity against Bacteroides distasonis assessed as resistant isolates by agar dilution method; procedure, shortened: as §2
[5] = test system: Bacteroides fragilis; test: Antimicrobial activity against Bacteroides fragilis by agar dilution method; procedure, shortened: as §1
[6] = test system: Bacteroides fragilis; test: Antimicrobial activity against Bacteroides fragilis assessed as resistant isolates by agar dilution method; procedure, shortened: as §2
[7] = test system: Bacteroides ovatus; test: Antimicrobial activity against Bacteroides ovatus by agar dilution method; procedure, shortened: as §1
[8] = test system: Bacteroides ovatus; test: Antimicrobial activity against Bacteroides ovatus assessed as resistant isolates by agar dilution method; procedure, shortened: as §2
[9] = test system: Bacteroides thetaiotaomicron; test: Antimicrobial activity against Bacteroides thetaiotaomicron by agar dilution method; procedure, shortened: as §1
[10] = test system: Bacteroides thetaiotaomicron; test: Antimicrobial activity against Bacteroides thetaiotaomicron assessed as resistant isolates by agar dilution method; procedure, shortened: as §2
[11] = test system: Bacteroides uniformis; test: Antimicrobial activity against Bacteroides uniformis by agar dilution method; procedure, shortened: as §1
[12] = test system: Bacteroides uniformis; test: Antimicrobial activity against Bacteroides uniformis assessed as resistant isolates by agar dilution method; procedure, shortened: as §2
[13] = test system: Phocaeicola vulgatus; test: Antimicrobial activity against Bacteroides vulgatus by agar dilution method; procedure, shortened: as §1
[14] = test system: Phocaeicola vulgatus; test: Antimicrobial activity against Bacteroides vulgatus assessed as resistant isolates by agar dilution method; procedure, shortened: as §2
[15] = test system: Bacteroides eggerthii; test: Antimicrobial activity against Bacteroides eggerthii by agar dilution method; procedure, shortened: as §1
[16] = test system: Bacteroides eggerthii; test: Antimicrobial activity against Bacteroides eggerthii assessed as resistant isolates by agar dilution method; procedure, shortened: as §2
[17] = test system: Parabacteroides merdae; test: Antimicrobial activity against Bacteroides merdae by agar dilution method; procedure, shortened: as §1
[18] = test system: Parabacteroides merdae; test: Antimicrobial activity against Bacteroides merdae assessed as resistant isolates by agar dilution method; procedure, shortened: as §2
[19] = test system: Bacteroides nordii; test: Antimicrobial activity against Bacteroides nordii by agar dilution method; procedure, shortened: as §1
[20] = test system: Bacteroides nordii; test: Antimicrobial activity against Bacteroides nordii assessed as resistant isolates by agar dilution method; procedure, shortened: as §2
[21] = test system: Clostridioides difficile; test: Antimicrobial activity against Clostridium difficile by agar dilution method
[22] = test system: Clostridium perfringens; test: Antimicrobial activity against Clostridium perfringens by agar dilution method
[23] = test system: [Clostridium] innocuum; test: Antimicrobial activity against Clostridium innocuum by agar dilution method
[24] = test system: [Clostridium] innocuum; test: Antimicrobial activity against Clostridium innocuum assessed as resistant isolates by agar dilution method; conditions: pooled result: one value given for 4 cell lines, strains, targets or settings
[25] = test system: Clostridium paraputrificum; test: Antimicrobial activity against Clostridium paraputrificum by agar dilution method
[26] = test system: Clostridium subterminale; test: Antimicrobial activity against Clostridium subterminale by agar dilution method
[27] = test system: Clostridium tertium; test: Antimicrobial activity against Clostridium tertium by agar dilution method
[28] = test system: Finegoldia magna; test: Antimicrobial activity against Finegoldia magna by agar dilution method
Procedure, shortened: (§3)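 Gram-positive anaerobes were tested by CLSI agar dilution on brucella agar enriched with 5% lysed defibrinated sheep blood and 1 μg/ml vitamin K1. Inoculum was log-phase growth at 0.5 McFarland, about 10^5 CFU/spot by replicator. Incubation was anaerobic, 37°C, 48 h. MIC was the lowest concentration with a marked growth change versus the drug-free plate. Eubacterium lentum ATCC 43055 was the control, and tests were repeated if it fell outside the CLSI range.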

[29] = test system: Finegoldia magna; test: Antimicrobial activity against Finegoldia magna assessed as resistant isolates by agar dilution method
Procedure, shortened: (§4)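 Agar dilution following CLSI on brucella agar with 5% lysed defibrinated sheep blood and 1 μg/ml vitamin K1, plates made on test day. Log-phase cells at 0.5 McFarland, about 10^5 CFU/spot by Steers replicator, 48 h anaerobic at 37°C. MIC read as the lowest concentration causing a marked growth change versus control. Resistance counted by CLSI anaerobe breakpoints. Eubacterium lentum ATCC 43055 served as control.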

[30] = test system: Peptoniphilus asaccharolyticus; test: Antimicrobial activity against Peptoniphilus asaccharolyticus by agar dilution method; procedure, shortened: as §3
[31] = test system: Peptoniphilus asaccharolyticus; test: Antimicrobial activity against Peptoniphilus asaccharolyticus assessed as resistant isolates by agar dilution method; conditions: pooled result: one value given for 4 cell lines, strains, targets or settings; procedure, shortened: as §4
[32] = test system: Parvimonas micra; test: Antimicrobial activity against Micromonas micros by agar dilution method; procedure, shortened: as §3
[33] = test system: Anaerococcus prevotii; test: Antimicrobial activity against Anaerococcus prevotii by agar dilution method; procedure, shortened: as §3
[34] = test system: Peptostreptococcus sp.; test: Antimicrobial activity against Peptostreptococcus sp. by agar dilution method
Procedure, shortened: (§5)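 Log-phase isolates were adjusted to 0.5 McFarland, and about 10^5 CFU/spot was delivered by Steers replicator. Plates were incubated anaerobically at 37°C for 48 h. MIC was the lowest concentration giving a marked growth change versus the control plate. Eubacterium lentum ATCC 43055 was the QC strain, with repeats when out of range.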

[35] = test system: Cutibacterium acnes; test: Antimicrobial activity against Propionibacterium acnes by agar dilution method; procedure, shortened: as §5
[36] = test system: Cutibacterium acnes; test: Antimicrobial activity against Propionibacterium acnes assessed as resistant isolates by agar dilution method; procedure, shortened: as §4
[37] = test system: Propionibacterium; test: Antimicrobial activity against Propionibacterium sp. by agar dilution method; procedure, shortened: as §5
[38] = test system: Propionibacterium; test: Antimicrobial activity against Propionibacterium sp. assessed as resistant isolates by agar dilution method; procedure, shortened: as §4

C[C@@H](O)[C@H]1C(=O)N2C(C(=O)O)=C(S[C@@H]3CN[C@H](C(=O)N(C)C)C3)[C@H](C)[C@H]12 [MEROPENEM]
2 µg/mL: MIC90 [1] | MIC90 [3] | MIC90 [7] | MIC90 [9] | MIC90 [13] | MIC50 [23] | MIC90 [23] | MIC50 [25] | MIC90 [25] | MIC50 [26] | MIC90 [26] | MIC50 [27] | MIC90 [27]
1.5%: Activity [6]
0.5 µg/mL: MIC50 [7] | MIC50 [9] | MIC90 [11] | MIC50 [13] | MIC90 [30] | MIC90 [32] | MIC90 [33] | MIC90 [34]
0.125 µg/mL: MIC90 [22] | MIC50 [28] | MIC90 [28] | MIC50 [30] | MIC50 [32] | MIC50 [33] | MIC50 [34]
1 µg/mL: MIC50 [1] | MIC90 [5] | MIC90 [15] | MIC90 [17] | MIC90 [19] | MIC [21]
0.06 µg/mL: MIC [22] | MIC50 [22] | MIC [35] | MIC50 [35] | MIC90 [35] | MIC [37] | MIC50 [37]
0%: Activity [2] | Activity [4] | Activity [8] | Activity [10] | Activity [12] | Activity [14] | Activity [16] | Activity [18] | Activity [20] | Activity [24] | Activity [29] | Activity [31] | Activity [36] | Activity [38]
0.25 µg/mL: MIC50 [3] | MIC50 [5] | MIC50 [11] | MIC50 [15] | MIC50 [17] | MIC50 [19] | MIC90 [37]

C[C@@H](O)[C@H]1C(=O)N2C(C(=O)O)=C(S[C@@H]3CN[C@H](C(=O)Nc4cccc(C(=O)O)c4)C3)[C@H](C)[C@H]12
0%: Activity [2] | Activity [4] | Activity [10] | Activity [12] | Activity [14] | Activity [16] | Activity [18] | Activity [20] | Activity [24] | Activity [29] | Activity [31] | Activity [36] | Activity [38]
0.06 µg/mL: MIC [22] | MIC50 [22] | MIC [35] | MIC50 [35] | MIC90 [35] | MIC [37] | MIC50 [37]
2 µg/mL: MIC90 [3] | MIC90 [5] | MIC50 [9] | MIC90 [11] | MIC90 [13] | MIC90 [15] | MIC90 [17] | MIC90 [19] | MIC [21]
2.9%: Activity [8]
1 µg/mL: MIC50 [1] | MIC50 [7] | MIC50 [15] | MIC50 [17] | MIC50 [19]
0.5 µg/mL: MIC50 [3] | MIC50 [5] | MIC50 [11] | MIC50 [13] | MIC90 [30] | MIC90 [32] | MIC90 [33] | MIC90 [34]
0.125 µg/mL: MIC50 [28] | MIC90 [28] | MIC50 [30] | MIC50 [32] | MIC50 [33] | MIC50 [34]
8 µg/mL: MIC90 [23] | MIC90 [25] | MIC90 [26] | MIC90 [27]
2%: Activity [6]
4 µg/mL: MIC90 [1] | MIC90 [7] | MIC90 [9] | MIC50 [23] | MIC50 [25] | MIC50 [26] | MIC50 [27]
0.25 µg/mL: MIC90 [22] | MIC90 [37]

From ChEMBL document CHEMBL1275561, “In vitro activities of doripenem, a new broad-spectrum carbapenem, against recently collected clinical anaerobic isolates, with emphasis on the Bacteroides fragilis group” (2008)
